# Laboratory results: publication PMC4785611 (British Journal of Haematology, 2016)
# Entries after “also recorded” stand apart in the source; their conditions may differ.
# How the values were obtained:
# [1] = tested on: patients with multiple myeloma; details: of 526 patients; ref Siegel et al, 2013; cited from earlier work
# [2] = tested on: Japanese patients with relapsed and/or refractory multiple myeloma; experiment: Phase 1/2 study ONO-7057-01: adverse events; assay type: in vivo, human
# Method in brief: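 Safety set was all patients given ≥1 IV dose (10 min; Days 1, 2, 8, 9, 15, 16 of 28-day cycles). Pre-medication was 4 mg oral or IV dexamethasone, with hydration in Cycle 1. Cycle 1 also had prophylactic antibiotics, plus acyclovir if herpes history. Patients with Grade ≥3 or painful Grade 2 PN or prior ILD were excluded. AEs were graded by NCI-CTCAE v4.0 through Cycle 6, with later cycles included.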
# [3] = tested on: Japanese patients with relapsed and/or refractory multiple myeloma; experiment: Phase 1 dose escalation: dose-limiting toxicity in Cycle 1; assay type: in vivo, human; details: for Dose-limiting toxicity (DLT): Cycle 1
# Method in brief: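 Test compound was given IV over 10 min on Days 1, 2, 8, 9, 15 and 16 of 28-day cycles. The 20/27 arm received 20 mg/m2 on Days 1–2 of Cycle 1 and 27 mg/m2 from Day 8. Three or six patients per cohort: 1/3 DLT added three patients. At 2/3 or 3/6, the prior level became the recommended dose. No G-CSF was allowed during Cycle 1 evaluation.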
structure (smiles),measurement,setting,value
CC(C)C[C@H](NC(=O)[C@H](CCc1ccccc1)NC(=O)CN1CCOCC1)C(=O)N[C@@H](Cc1ccccc1)C(=O)N[C@@H](CC(C)C)C(=O)[C@@]1(C)CO1 [carfilzomib],"PN Grade ≥3, patients, integrated analysis",[1],seven
same,"Peripheral neuropathy under study treatment, preferred terminology (Grade)","[2]; Patient No. 1, 20 mg/m^2, baseline PN Grade 1, worst PN Grade before the study 3",Peripheral neuropathy (2)
same,Interstitial lung disease (ILD),"[2]; Total, N = 50",No ILD was observed
same,AEs leading to death,[2]; during administration period or within 30 days after final administration,No AEs led to death
same,New PN in patients who had never experienced PN before enrolment,[2]; five patients without PN history,no new cases of PN occurred and did not develop PN and none
same,Patients with PN at baseline in whom carfilzomib exacerbated PN,[2]; of 35 patients with PN at baseline,three
same,"Patients believed to have infections leading to treatment interruption (pneumonia, fever)",[2]; of the 24 patients whose treatment was interrupted,three
same,Patients with treatment interrupted because of neutropenia,"[2]; of the 24 patients whose treatment was interrupted, seven events",five
same,Dose-limiting toxicity (DLT),"[3]; 15 mg/m^2 cohort, four patients (one not evaluable)",no DLT was observed
same,Dose-limiting toxicity (DLT),"[3]; 20/27 mg/m^2 cohort, seven patients (one not evaluable)",no DLT was observed
same,Maximum tolerated dose (MTD),"[3]; doses 15, 20 and 20/27 mg/m^2",did not reach the maximum tolerated dose; also recorded: did not reach the MTD
